Results pooled from the literature.
Effect on: cell growth or viability

COc1cc(C(=O)c2nc(-c3ccsc3)c[nH]2)cc(OC)c1OC gave an IC50 of 0.0432 µM (A-375; MTS; 72 h).
The viability of O=C(Nc1ccc(Oc2nc3ccccc3n3cnnc23)cc1)Nc1cccc(Cl)c1 is reported as 29.3% (MDA-MB-231; MTT; 100 µM, 24 h).
With COc1cc(C(=O)c2nc(-c3ccnc4[nH]ccc34)c[nH]2)cc(OC)c1OC the IC50 was 0.0285 µM (A-375; MTS; 72 h).
With Cc1nc(Nc2ncc(C(=O)Nc3c(C)cccc3Cl)s2)cc(N2CC[C@H](O)C2)n1 the inhibition was 11% (SU-DHL-1; ATP luminescence; 10 µM, 72 h).
The IC50 of COc1cccc2c1C(=O)c1c(O)c3c(c(O)c1C2=O)C[C@@](O)(C(=O)CO)C[C@@H]3O[C@H]1C[C@H](N)[C@H](O)[C@H](C)O1 is reported as 0.109 µM (HS27; CCK-8; 72 h).
For O=C(Nc1ccccc1/N=c1\cc(-c2ccc3c(c2)OCO3)oc2ccccc12)N1CCOCC1, the inhibition was -4.28% (MDA-MB-231; CCK-8; 1 µM).
COc1cccc(NC(=O)Nc2ccc(Oc3nc4ccccc4n4cnnc34)cc2)c1 has a viability of 46.2% (MDA-MB-231; MTT; 25 µM, 24 h).
The IC50 of COc1cc(C(=O)c2nc(-c3ccncc3)c[nH]2)cc(OC)c1OC is reported as greater than 1 µM (A-375; MTS; 72 h).
COc1ccc2/c(=N/c3ccccc3NC(=O)CN)cc(-c3ccc4c(c3)OCCO4)oc2c1 gave an inhibition of 12.6% (MDA-MB-231; CCK-8; 1 µM).
For O=C(Nc1ccc(Cl)cc1)Nc1ccc(Oc2nc3ccccc3n3cnnc23)cc1, the viability was 77.3% (MDA-MB-231; MTT; 25 µM, 24 h).
With C[C@H]1CNCCN1c1nccc(-c2noc3c2CCC[C@@]32CCCc3sc(N)c(C#N)c32)n1 the EC50 was 5.01 µM (A-375; 5 days).
C[C@H](N)C(=O)Nc1ccccc1/N=c1\cc(-c2ccc3c(c2)OCCO3)oc2c([N+](=O)[O-])cccc12 gave an inhibition of -3.63% (MDA-MB-231; CCK-8; 1 µM).
The viability of CNC(=O)c1cc(Oc2ccc(NC(=O)Nc3ccc(Cl)c(C(F)(F)F)c3)cc2)ccn1 is reported as 16.7% (MDA-MB-231; MTT; 50 µM, 24 h).
NCCCC(=O)Nc1ccccc1/N=c1\cc(-c2ccc3c(c2)OCO3)oc2ccccc12 gave an inhibition of 8.02% (MDA-MB-231; CCK-8; 1 µM).
The IC50 of COc1cc(C(=O)c2nc(-c3cccc4c3CC(=O)N4)c[nH]2)cc(OC)c1OC is reported as 0.0275 µM (A-375; MTS; 72 h).
For C=C1C[C@@]23CC[C@H]4[C@@](C)(CCC[C@@]4(C)C(=O)O)[C@@H]2CC[C@@H]1C3, the IC50 was 99.2 µM (MRC5; MTT; 75 h).
The inhibition of NCCC(=O)Nc1ccccc1/N=c1\cc(-c2ccc3nc(N)oc3c2)oc2ccccc12 is reported as 68.6% (MDA-MB-231; CCK-8; 1 µM).
